Compound activity (PubChem BioAssay)
CXCR6 inh: CXCR6 receptor inhibitors, primary screen, cell-based, beta-arrestin, luminescence, CHO-K1 PathHunter, 1536-well; actives 0.36% (n = 360,000); inhibition, % at 20 µM; in the data active = inhibition above about 34%, passing the limit was not always enough;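 note: antagonist mode with CXCL16 agonist at 10 nM final; 0% = 10 nM CXCL16 with DMSO and 100% = unstimulated wells without agonist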
Target sequence (O00574 whole entry, looked up): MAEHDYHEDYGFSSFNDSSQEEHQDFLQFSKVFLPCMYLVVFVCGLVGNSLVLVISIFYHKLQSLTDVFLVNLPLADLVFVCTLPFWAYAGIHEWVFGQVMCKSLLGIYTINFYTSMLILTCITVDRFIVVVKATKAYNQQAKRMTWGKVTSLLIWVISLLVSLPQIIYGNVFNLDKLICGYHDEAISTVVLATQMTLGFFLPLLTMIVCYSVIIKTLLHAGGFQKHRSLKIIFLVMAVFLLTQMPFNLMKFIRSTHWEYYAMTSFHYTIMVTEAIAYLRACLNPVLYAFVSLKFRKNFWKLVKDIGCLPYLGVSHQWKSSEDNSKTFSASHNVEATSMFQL
CCR6 antag: CCR6 receptor antagonists, primary screen, cell-based, CHO-K1, luminescence, beta-arrestin, uHTS; CHO-K1 CCR6 PathHunter beta-arrestin, CCL20-stimulated; inhibition, % at 20 µM; actives 0.49% (n = 340,000); AID 493098, 2011;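 active = compounds whose inhibition of the agonist-driven luminescence signal at 20 µM reaches about 50%, limit read from the data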;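 note: cells stimulated with CCL20 at 14 nM final; plate controls were DMSO with CCL20 for no effect and DMSO without agonist for full effect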
EBI2 block: EBI2 receptor antagonists, beta-arrestin recruitment, primary screen, cell-based, luminescence, 7a,25-OHC stimulation, uHTS | actives 0.81% (n = 360,000) | inhibition, % at 5 µM | 7a,25-OHC stimulated | G-protein coupled receptor 183 (Homo sapiens), P32249; in the data active = inhibition above about 38%;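 note: enzyme fragment complementation signal reports receptor beta-arrestin coupling in cells; 0% = agonist plus DMSO wells and 100% = wells without agonist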
Target sequence (P32249 whole entry, looked up, the tested form may be a part): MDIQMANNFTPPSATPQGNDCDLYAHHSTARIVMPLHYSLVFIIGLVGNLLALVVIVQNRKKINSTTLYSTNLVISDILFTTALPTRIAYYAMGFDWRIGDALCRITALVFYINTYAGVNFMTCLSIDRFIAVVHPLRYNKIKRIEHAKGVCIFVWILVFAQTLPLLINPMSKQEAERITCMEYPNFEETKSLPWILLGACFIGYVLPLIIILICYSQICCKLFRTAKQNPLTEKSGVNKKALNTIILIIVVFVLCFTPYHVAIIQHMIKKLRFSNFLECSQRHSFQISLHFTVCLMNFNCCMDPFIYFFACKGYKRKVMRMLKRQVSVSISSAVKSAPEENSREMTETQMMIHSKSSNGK
APJ antagonist: antagonists of human apelin receptor APJ, primary screen, CHO-K1 cells, beta-arrestin complementation, luminescence; actives 0.32% (n = 330,000); P35414; inhibition, % at 20 µM; AID 2521, 2010;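 active = inhibition above about 40% at 20 µM, limit read from the data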;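 note: cells challenged with 10 nM apelin-13 agonist together with compound; plate controls were apelin-13 plus DMSO wells for no effect and DMSO wells lacking apelin-13 for full effect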
APJ ag: agonists of human apelin receptor APJ, primary screen, CHO-K1 cells, PathHunter beta-arrestin, luminescence; activation, % at 20 µM; 0% DMSO wells, 100% apelin; actives 0.11% (n = 330,000);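 active = activation more than six SD over the plate average, tested at 20 µM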;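 note: 0% = DMSO alone and 100% = apelin-13 at 10 nM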
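Incubation: overnight seeding, 90 min compound at 25 °C, 1 h detection; test system: PathHunter CHO-K1 APJ (AGTRL-1) beta-arrestin reporter cells; amount: 1000 cells/well; doses: one dose, 20 µM compound, 1% DMSO; measured by: beta-gal luminescence; measure: agonist-driven arrestin binding to APJ; benchmarks: negative DMSO alone, positive Apelin-13 at 10 nM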
EBI2 antag conf: EBI2 antagonist hit retest, beta-arrestin, confirmation, cell-based, single concentration, luminescence, 7a,25-OHC stimulation | 7a,25-OHC antagonism | AID 651997, 2013 | actives 29% (n = 2,400) | inhibition, % at 5 µM | shares compounds with EBI2 block;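 active = inhibition of at least 50%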
EBI2 agonist: EBI2 agonist activity of antagonist hits, confirmation, counter-screen for EBI2 antagonist project, cell-based, single concentration, agonist mode, luminescence | shares compounds with EBI2 block | EBI2-expressing cells, 60 min; 0% vehicle, 100% 7α,25-dihydroxycholesterol control | activation, % at 5 µM | 2,400 tested, under 10 active | AID 652000, 2013;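 active = activation of at least 50%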
bGal cs: E. coli beta-galactosidase enzyme inhibition, confirmation, counter-screen for EBI2 antagonist project, biochemical, luminescence, single concentration; shares compounds with EBI2 block; purified beta-galactosidase, luminescent Galacton Star, 15 min; inhibition, % at 5 µM; actives 1% (n = 2,400);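 active = replicate-average signal at least 3 plate SD below neutral wells, shown as high inhibition, flagging enzyme-inhibiting false positives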;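 note: 0% = DMSO wells with enzyme and 100% = wells lacking enzyme; higher means stronger loss of beta-gal luminescence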
* = called active by the depositor; . = no result given. This is a sample that favours compounds with a hit; in the whole collection about 1.5% have one here.

SMILES	CXCR6 inh	CCR6 antag	EBI2 block	APJ antagonist	APJ ag	EBI2 antag conf	EBI2 agonist	bGal cs
COc1cc(NC(=O)c2ccc(-c3cnn(C)c3)c3ccoc23)cc(OC)c1OC	-3.0	.	7.9	.	.	.	.	.
C(=NNc1nnn(Cc2ccccc2)n1)c1ccccc1	-0.6	.	0.6	.	.	.	.	.
CCc1nc2c(OCc3ccc(Cl)cc3)cccn2c1N(C)C(=O)c1ccc(C)cc1	3.2	.	8.1	.	.	.	.	.
O=C(N=Nc1c(O)[nH]c2ccc([N+](=O)[O-])cc12)c1ccccc1Cl	16.5	29.2	4.2	25.1	-8.7	.	.	.
O=C1C=C(c2ccc(-c3ccccc3)c(F)c2)C[C@@H](c2ccc(F)cc2)C1	-3.7	10.5	22.5	-4.0	0.5	.	.	.
COc1ccc(S(=O)(=O)N2CCN(C(=O)c3cc(-c4ccc(Br)cc4)n[nH]3)CC2)cc1OC	-19.4	-15.8	71.9*	-3.9	25.2	45.4	1.8	4.1
O=C1CC2(CCN(C(=O)c3ccc(Br)cc3)CC2)Oc2ccccc21	-6.4	9.1	54.1*	2.6	-1.5	36.7	0.0	3.1
O=C(c1cc2cc(F)ccc2[nH]1)N1CCN(Cc2ccc3c(c2)OCO3)CC1	-10.0	24.3	92.9*	-63.6	1.6	79.3*	2.4	1.0
CCOC(=O)c1c(NC(=O)CN2C(=O)c3ccccc3C2=O)sc(Cc2ccc3c(c2)OCO3)c1C	5.8	9.3	65.0*	19.1	-3.2	39.4	-0.3	-15.8
Cc1noc(C)c1C(=O)N1CCN(C(=O)c2sc3cc(Cl)ccc3c2Cl)CC1	-0.1	8.4	42.4*	0.3	-4.0	14.5	-1.3	-8.3
COC(=O)c1cc(=O)n(Cc2ccc(F)cc2)c(=Nc2ccccc2)s1	15.0	26.1	59.9*	8.4	-4.2	61.8*	-0.2	6.9
Cc1nc(Cc2nnc(SC(C)C(=O)Nc3ccccc3)o2)cs1 (configuration not stated)	7.6	.	9.8	.	.	.	.	.
CCC(=O)NC(Nc1sc2c(c1C(=O)OC)CCC2)C(Cl)(Cl)Cl (configuration not stated)	-4.2	2.2	24.5	-1.2	-2.5	.	.	.
O=C(CN1CCC(n2nnc3cc(C(F)(F)F)ccc32)CC1)NCc1cccs1	0.1	8.5	58.0*	-0.6	0.8	37.0	1.5	8.1
O=C1NC[C@H](CCCCN2C[C@H](Cc3ccc(O)cc3)N(CCC3CCCCC3)C(=O)C2=O)N(CCC2CCCCC2)C1=O	6.7	.	-3.0	.	.	.	.	.
COC(=O)C(C(=O)OC)c1ccccc1NS(=O)(=O)c1c(C)cc(C)cc1C	.	.	5.5	.	.	.	.	.
CSc1ccc(/C=N/NC(=O)CN2CCN(Cc3ccc(Cl)cc3)CC2)cc1	-12.0	-2.9	50.0*	2.1	-3.2	34.0	-0.8	-9.7
CCCCN(CCCNC(=O)c1ccc2c(c1)NC(=O)CN2C)c1ccccc1	8.7	.	32.0	.	.	.	.	.
COC(=O)c1ccc2[nH]c3c(c2c1)CC(C)CC3 (configuration not stated)	-9.1	-15.3	49.8*	13.8	2.3	44.0	-0.8	-12.0
O=C(c1cc(-c2ccccc2)n[nH]1)N1CCN(S(=O)(=O)c2ccccc2)CC1	7.9	-17.0	59.4*	12.7	-2.1	23.0	-0.4	-15.1
O=[N+]([O-])c1ccc(Cl)cc1Sc1cccc2cccnc12	2.1	-14.0	5.1	8.0	-2.7	.	.	.
CSc1ccc(-c2cccc3nncn23)cc1	0.3	.	6.1	.	.	.	.	.
CCOC(=O)c1cnc(Nc2nc3ccccc3o2)nc1CSc1ncccn1	.	4.5	.	38.4	-6.1	.	.	.
C[N+](C)(C)CCCC(=O)c1ccc2c(c1)OCO2	-8.3	-6.0	-17.4	-1.9	2.7	.	.	.
CSc1ccc(/C=C/C(=O)c2ccc(NC(C)=O)cc2)cc1	6.4	10.3	80.5*	1.8	-2.1	39.8	-0.1	6.2
SMILES	CXCR6 inh	CCR6 antag	EBI2 block	APJ antagonist	APJ ag	EBI2 antag conf	EBI2 agonist	bGal cs
Cc1sc2ncnc(SCC(=O)NC(C)(C)C)c2c1C	-0.6	6.2	-8.9	1.5	-3.2	.	.	.
O=C(c1ccc2c(c1)OCO2)N1CCN(S(=O)(=O)c2ccc(Br)cc2Cl)CC1	1.9	8.4	52.1*	-5.2	-0.3	23.5	-1.8	-6.8
COc1ccc(C2CC(c3ccc(Br)cc3)=NN2C(=O)CN2CCCC2)cc1 (configuration not stated)	12.7	15.2	7.9	1.5	-2.1	.	.	.
CCN1CCN(C(=O)c2cc3cc(F)ccc3[nH]2)CC1	4.8	-2.4	55.2*	8.5	-0.8	28.0	0.8	2.0
COC(=O)c1cc(=O)n(Cc2ccc(OC)c(OC)c2)c(=Nc2ccc(F)cc2)s1	7.1	18.9	70.0*	18.9	-3.7	50.5*	0.2	-9.1
CS(=O)(=O)N1CCN(C(=O)c2ccc(-c3ccccc3)cc2)CC1	-7.2	7.5	69.6*	10.1	-4.0	30.0	1.9	5.7
CCC(c1nnnn1-c1c(C)cccc1C)N1CCN(C/C=C/c2ccccc2)CC1 (configuration not stated)	10.4	.	58.2*	.	.	27.7	0.3	1.4
Cc1nc(CS(=O)(=O)c2ccccc2)cc(Sc2ccc(Cl)cc2Cl)n1	3.1	10.8	74.8*	9.6	-1.5	52.5*	-1.1	7.8
CC(C)(C)c1ccc(Cn2cnc(-c3ccc([N+](=O)[O-])cc3)c2)cc1	3.5	14.1	50.6*	-10.5	-2.3	23.3	0.6	5.7
Cc1cccc(Oc2ncc(-c3ccc(Cl)cc3)cn2)c1	-0.3	1.4	44.0*	5.5	-4.1	29.8	0.9	0.4
Cc1ccc2nc3n(c(=O)c2c1)-c1cc2ccccc2cc1C(=O)NC3Cc1ccccc1 (configuration not stated)	8.5	.	54.1*	.	.	34.3	-0.2	-13.6
CCCCCCCCN1C(=O)[C@H](CC(=O)NCc2cccc(C(F)(F)F)c2)C[C@@]2(C(=O)OC)CC(C)(C)CC=C12	.	.	21.7	.	.	.	.	.
COc1ccccc1/C=C/C(=O)Oc1cccc2cccnc12	2.6	13.3	-0.3	0.9	-3.2	.	.	.
C=CCN1C(=O)/C(=N/n2cnnc2)c2ccccc21	5.7	20.7	-8.1	9.3	-2.9	.	.	.
Cc1ccc(F)c(S(=O)(=O)NC(=O)C2(C)CCN2C(=O)c2ccc(C(F)(F)F)nc2C)c1 (configuration not stated)	4.2	.	-2.5	.	.	.	.	.
